Assay results from ChEMBL document CHEMBL1629456, “ApoA-I mimetic peptides promote pre-β HDL formation in vivo causing remodeling of HDL and triglyceride accumulation at higher dose” (Bioorg Med Chem, 2010).
The source made the active and inactive calls. No cut-off for these calls is given here. *1 amine or outer side, *2 acyl side, *3 side chain or, on linkers, in order; H or OH if unused. Where a SMILES comes first, the peptide text is derived from it. [ ]: non-standard residue; d: D form. dGly(6-heptenyl) = C=CCCCCC[C@@H](N)C(=O)O; Ala(5-hexenyl) = C=CCCCCC[C@H](N)C(=O)O; X1 = CCCCCCC[C@H](N[*:1])C(=O)[*:2]

What was measured:
[1] = target: Lipoprotein lipase (Bos taurus) (UniProt P11151); test: Inhibition of Lipoprotein lipase in vitro
Mus musculus [2] = test: Increase in VLDL cholesterol level in C57/BL6 mouse at 30 mg/kg, sc by FPLC; type: functional, organism-based; set-up: dose 30 mg/kg; conditions: C57Bl/6
How it was run: (§1)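 Male C57Bl/6 mice (≥12 weeks, chow-fed) dosed subcutaneously with peptide in vehicle (50 mM mannitol in PBS); serum collected by cardiac puncture at time points post-dose. Serum was pooled (three animals per pool), given protease and lipase inhibitors, filtered, and fractionated by Superose 6 FPLC in PBS pH 7.4 with 1 mM EDTA at 0.2 ml/min. Cholesterol and triglyceride in fractions were measured by enzymatic colorimetry.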

Mus musculus [3] = test: Effect on triglyceride level in C57/BL6 mouse at 20 mg/kg, sc after 1 hr; type: functional, organism-based; set-up: dose 20 mg/kg; conditions: C57Bl/6
How it was run: (§2)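 Male C57Bl/6 mice (≥12 weeks, chow-fed) given peptide subcutaneously in 50 mM mannitol/PBS vehicle. Serum was collected by cardiac puncture at 1 or 3 h, clotted 1 h at room temperature and spun at 10,000g. Serum triglyceride was measured by enzymatic colorimetric assay, with 3–5 animals per dose and time point.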

Mus musculus [4] = test: Induction of hypertriglyceridemia in C57/BL6 mouse at 100 mg/kg, sc by FPLC; type: functional, organism-based; set-up: dose 100 mg/kg; conditions: C57Bl/6
How it was run: as §1

[5] = target: Phospholipid-transporting ATPase ABCA1 (Mus musculus) (UniProt P41233); test: Induction of ABCA1-mediated [3H]cholesterol efflux in mouse J774 macrophages; conditions: TDE = time-dependent effect
Phospholipid-transporting ATPase ABCA1 (Mus musculus), sequence (P41233 whole entry): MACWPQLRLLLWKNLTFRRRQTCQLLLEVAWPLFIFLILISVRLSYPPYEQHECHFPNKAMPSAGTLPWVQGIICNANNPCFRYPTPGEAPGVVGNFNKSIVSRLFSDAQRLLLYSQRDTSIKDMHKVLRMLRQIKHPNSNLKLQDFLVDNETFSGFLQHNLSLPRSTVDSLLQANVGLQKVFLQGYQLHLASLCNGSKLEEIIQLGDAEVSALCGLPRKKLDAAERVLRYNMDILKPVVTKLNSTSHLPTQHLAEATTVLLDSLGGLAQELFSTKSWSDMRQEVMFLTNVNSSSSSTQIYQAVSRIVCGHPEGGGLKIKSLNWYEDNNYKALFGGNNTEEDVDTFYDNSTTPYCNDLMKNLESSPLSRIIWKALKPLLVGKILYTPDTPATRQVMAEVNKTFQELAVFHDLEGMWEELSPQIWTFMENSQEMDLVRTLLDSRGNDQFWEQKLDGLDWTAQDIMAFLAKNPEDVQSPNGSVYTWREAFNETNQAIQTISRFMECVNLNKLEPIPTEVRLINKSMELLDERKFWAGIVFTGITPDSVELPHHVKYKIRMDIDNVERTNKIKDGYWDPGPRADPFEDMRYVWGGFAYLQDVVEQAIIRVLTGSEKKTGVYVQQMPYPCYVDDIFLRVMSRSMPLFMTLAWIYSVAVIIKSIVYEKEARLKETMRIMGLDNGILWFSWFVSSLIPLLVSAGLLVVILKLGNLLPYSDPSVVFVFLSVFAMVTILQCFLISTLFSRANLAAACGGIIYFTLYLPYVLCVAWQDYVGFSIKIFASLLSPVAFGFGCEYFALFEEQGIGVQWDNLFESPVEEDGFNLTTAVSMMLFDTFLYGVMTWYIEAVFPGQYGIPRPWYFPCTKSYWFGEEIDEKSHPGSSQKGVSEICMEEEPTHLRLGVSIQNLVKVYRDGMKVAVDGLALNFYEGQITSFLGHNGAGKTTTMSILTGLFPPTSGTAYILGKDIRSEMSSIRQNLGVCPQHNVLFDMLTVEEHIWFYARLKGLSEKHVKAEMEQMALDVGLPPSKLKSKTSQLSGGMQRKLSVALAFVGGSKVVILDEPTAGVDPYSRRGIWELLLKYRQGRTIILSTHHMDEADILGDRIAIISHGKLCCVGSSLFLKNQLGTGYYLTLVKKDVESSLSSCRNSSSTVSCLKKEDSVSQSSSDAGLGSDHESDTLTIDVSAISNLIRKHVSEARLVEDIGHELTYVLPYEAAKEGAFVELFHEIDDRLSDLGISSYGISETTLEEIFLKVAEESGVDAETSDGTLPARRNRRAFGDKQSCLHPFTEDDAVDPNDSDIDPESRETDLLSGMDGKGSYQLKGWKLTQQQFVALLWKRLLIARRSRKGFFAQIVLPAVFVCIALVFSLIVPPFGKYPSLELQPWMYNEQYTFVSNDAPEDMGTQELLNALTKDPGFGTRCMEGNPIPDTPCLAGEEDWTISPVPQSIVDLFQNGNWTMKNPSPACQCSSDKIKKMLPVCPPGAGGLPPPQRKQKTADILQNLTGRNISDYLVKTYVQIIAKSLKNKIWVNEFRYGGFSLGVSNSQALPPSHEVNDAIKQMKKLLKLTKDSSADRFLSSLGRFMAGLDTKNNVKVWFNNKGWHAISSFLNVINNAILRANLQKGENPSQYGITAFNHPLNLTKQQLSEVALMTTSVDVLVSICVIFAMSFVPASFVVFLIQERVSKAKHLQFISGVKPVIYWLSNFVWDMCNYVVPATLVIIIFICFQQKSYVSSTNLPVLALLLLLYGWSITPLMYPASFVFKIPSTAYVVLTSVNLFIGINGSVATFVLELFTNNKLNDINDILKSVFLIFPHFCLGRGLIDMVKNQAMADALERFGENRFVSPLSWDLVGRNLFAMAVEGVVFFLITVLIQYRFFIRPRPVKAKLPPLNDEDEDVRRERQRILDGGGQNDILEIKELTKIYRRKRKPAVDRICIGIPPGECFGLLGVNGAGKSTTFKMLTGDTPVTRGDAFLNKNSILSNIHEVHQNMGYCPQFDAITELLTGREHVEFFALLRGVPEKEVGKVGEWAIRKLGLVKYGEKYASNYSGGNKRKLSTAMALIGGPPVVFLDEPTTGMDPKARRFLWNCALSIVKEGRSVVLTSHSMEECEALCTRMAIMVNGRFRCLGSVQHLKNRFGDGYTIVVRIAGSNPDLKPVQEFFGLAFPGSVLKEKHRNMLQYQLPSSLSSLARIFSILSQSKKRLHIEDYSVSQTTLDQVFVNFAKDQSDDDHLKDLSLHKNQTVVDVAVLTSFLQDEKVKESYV
How it was run: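 Ex vivo serum efflux. J774 macrophages were labeled with [3H]cholesterol for 24 h, then equilibrated 18 h in 0.2% BSA, with or without cpt-cAMP. Cells were incubated 4 h at 37 °C with 2% serum from peptide-dosed apoe-/- mice (60 mg/kg sc). Fractional efflux was media [3H] over total at time zero; ABCA1-dependent efflux = cAMP-treated minus untreated.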

Plasma [6] = test: Induction of pre-beta HDL formation in human plasma after 2 hrs by ELISA; type: functional, cell-free
How it was run: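 Increasing peptide concentrations were incubated with normal human plasma at 37 °C for 2 h. Pre-β HDL was quantified by a commercial human pre-β HDL ELISA.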

Mus musculus [7] = test: Increase in VLDL triglyceride level in C57/BL6 mouse at 100 mg/kg, sc by FPLC; type: functional, organism-based; set-up: dose 100 mg/kg; conditions: C57Bl/6
How it was run: as §1

Mus musculus [8] = test: Increase in VLDL cholesterol level in C57/BL6 mouse at 100 mg/kg, sc by FPLC; type: functional, organism-based; set-up: dose 100 mg/kg; conditions: C57Bl/6
How it was run: as §1

Mus musculus [9] = organism: Mus musculus; test: Induction of pre-beta HDL formation in C57/BL6 mouse plasma at 0.25 mg/ml after 2 hrs by FPLC; type: functional; conditions: C57Bl/6
How it was run: (§3)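 Peptide was added to C57Bl/6 mouse plasma (final 0.25 mg/ml) or human plasma (final 0.5 mg/ml) and incubated at 37 °C. Lipoproteins were fractionated by Superose 6 FPLC in PBS pH 7.4 with 1 mM EDTA. Cholesterol was measured by enzymatic colorimetry and peptide by LC–MS against an internal standard.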

Mus musculus [10] = test: Decrease in HDL cholesterol level in C57/BL6 mouse at 100 mg/kg, sc after 24 hrs by FPLC; type: functional, organism-based; set-up: dose 100 mg/kg; conditions: C57Bl/6
How it was run: as §1

[11] = target: Phospholipid-transporting ATPase ABCA1 (Mus musculus, UniProt P41233); test: Induction of ABCA1-mediated [3H]cholesterol efflux in mouse RAW 264.7 macrophages after 24 hrs
Phospholipid-transporting ATPase ABCA1, sequence (P41233 whole entry): as above

Plasma [12] = test: Induction of pre-beta HDL formation in mouse plasma after 2 hrs by ELISA; type: functional, cell-free
Mus musculus [13] = test: Effect on TG content in HDL in C57/BL6 mouse at 30 mg/kg, sc after 24 hrs by FPLC; type: functional, organism-based; set-up: dose 30 mg/kg; conditions: C57Bl/6
How it was run: as §1

Mus musculus [14] = test: Effect on triglyceride level in C57/BL6 mouse at 60 mg/kg, sc after 1 hr; type: functional, organism-based; set-up: dose 60 mg/kg; conditions: C57Bl/6
How it was run: as §2

Mus musculus [15] = test: Effect on triglyceride level in C57/BL6 mouse at 20 mg/kg, sc after 3 hrs; type: functional, organism-based; set-up: dose 20 mg/kg; conditions: C57Bl/6
How it was run: as §2

Mus musculus [16] = test: Increase in VLDL triglyceride level in C57/BL6 mouse at 30 mg/kg, sc by FPLC; type: functional, organism-based; set-up: dose 30 mg/kg; conditions: C57Bl/6
How it was run: as §1

Plasma [17] = test: Induction of pre-beta HDL formation in human plasma at 0.5 mg/ml after 2 hrs by FPLC; type: functional, cell-free
How it was run: as §3

Mus musculus [18] = test: Induction of pre-beta HDL formation in apoe deficient mouse assessed as increase in circulating pre-beta HDL at 60 mg/kg, sc after 2 hrs by FPLC; type: functional, organism-based; set-up: dose 60 mg/kg; conditions: TDE = time-dependent effect
Mus musculus [19] = test: Effect on TG content of HDL in C57/BL6 mouse at 100 mg/kg, sc after 24 hrs by FPLC; type: functional, organism-based; set-up: dose 100 mg/kg; conditions: C57Bl/6
How it was run: as §1

Mus musculus [20] = test: Decrease in HDL cholesterol level in C57/BL6 mouse at 30 mg/kg, sc after 24 hrs by FPLC; type: functional, organism-based; set-up: dose 30 mg/kg; conditions: C57Bl/6
How it was run: as §1

Mus musculus [21] = test: Induction of hypertriglyceridemia in C57/BL6 mouse at 30 mg/kg, sc by FPLC; type: functional, organism-based; set-up: dose 30 mg/kg; conditions: C57Bl/6
How it was run: as §1

[22] = Plasma concentration in C57/BL6 mouse at 60 mg/kg, sc after 3 hrs; type: ADME, organism-based, C57Bl/6; set-up: dose 60 mg/kg, route subcutaneous
How it was run: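 Male C57Bl/6 mice were dosed subcutaneously with peptide in 50 mM mannitol/PBS. Serum was taken by cardiac puncture, and peptide was measured by LC–MS/MS after acetonitrile protein precipitation.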

Mus musculus [23] = test: Effect on triglyceride level in C57/BL6 mouse at 60 mg/kg, sc; type: functional, organism-based; set-up: dose 60 mg/kg; conditions: C57Bl/6, TDE = time-dependent effect
How it was run: as §2

C=CCCCCC[C@H](NC(=O)[C@H](CCC(=O)O)NC(=O)[C@H](CC(N)=O)NC(=O)[C@H](CC(C)C)NC(=O)[C@H](CCCCN)NC(=O)[C@H](CCC(=O)O)NC(=O)[C@H](CCCNC(=N)N)NC(=O)[C@H](CCCCCC=C)NC(=O)[C@H](CCC(=O)O)NC(=O)[C@H](CC(=O)O)NC(=O)[C@H](CC(C)C)NC(=O)[C@@H](NC(=O)[C@@H]1CCCN1C(C)=O)C(C)C)C(=O)N[C@@H](CC(C)C)C(=O)N[C@@H](CCC(=O)O)C(=O)N[C@@H](C)C(=O)N[C@@H](CC(C)C)C(=O)N[C@@H](CCCCN)C(=O)N[C@@H](CCC(N)=O)C(=O)N[C@@H](CCCCN)C(=O)N[C@@H](CC(C)C)C(=O)N[C@@H](CCCCN)C(N)=O (Ac-PVLDE[Ala(5-hexenyl)]REKLNE[Ala(5-hexenyl)]LEALKQKLK-NH2)
IC50 [1]: 60 µM | Activity (Mus musculus [2]): Active | Activity (Mus musculus [3]): inactive | Activity (Mus musculus [4]): Active | Activity [5]: tde | Activity (Plasma [6]): Dose-dependent effect | Activity (Mus musculus [7]): Active | Activity (Mus musculus [8]): Active | Activity (Mus musculus [9]): Active | Activity (Mus musculus [10]): Active | EC50 [11]: 0.4 µM | Activity (Plasma [12]): Dose-dependent effect | Activity (Mus musculus [13]): inactive | Activity (Mus musculus [14]): inactive | Activity (Mus musculus [15]): inactive | Activity (Mus musculus [16]): Active | Activity (Plasma [17]): Active | Activity (Mus musculus [18]): tde | Activity (Mus musculus [19]): inactive | Activity (Mus musculus [20]): Active | Activity (Mus musculus [21]): inactive | concentration at 3 h [22]: 124 µM

CCCCCCC[C@H](NC(=O)[C@H](CCC(=O)O)NC(=O)[C@H](CC(N)=O)NC(=O)[C@H](CC(C)C)NC(=O)[C@H](CCCCN)NC(=O)[C@H](CCC(=O)O)NC(=O)[C@H](CCCNC(=N)N)NC(=O)[C@H](CCCCCCC)NC(=O)[C@H](CCC(=O)O)NC(=O)[C@H](CC(=O)O)NC(=O)[C@H](CC(C)C)NC(=O)[C@@H](NC(=O)[C@@H]1CCCN1C(C)=O)C(C)C)C(=O)N[C@@H](CC(C)C)C(=O)N[C@@H](CCC(=O)O)C(=O)N[C@@H](C)C(=O)N[C@@H](CC(C)C)C(=O)N[C@@H](CCCCN)C(=O)N[C@@H](CCC(N)=O)C(=O)N[C@@H](CCCCN)C(=O)N[C@@H](CC(C)C)C(=O)N[C@@H](CCCCN)C(N)=O (Ac-PVLDE[X1]REKLNE[X1]LEALKQKLK-NH2)
IC50 [1]: 44 µM | Activity (Mus musculus [3]): inactive | Activity (Mus musculus [14]): inactive | Activity (Mus musculus [15]): inactive | concentration at 3 h [22]: 137 µM

C=CCCCCC[C@H](NC(=O)[C@H](CCC(N)=O)NC(=O)[C@H](CCCCN)NC(=O)[C@H](CC(C)C)NC(=O)[C@H](C)NC(=O)[C@H](CCC(=O)O)NC(=O)[C@H](CC(C)C)NC(=O)[C@H](CCCCCC=C)NC(=O)[C@H](CCC(=O)O)NC(=O)[C@H](CC(N)=O)NC(=O)[C@H](CC(C)C)NC(=O)[C@H](CCCCN)NC(=O)[C@H](CCC(=O)O)NC(=O)[C@H](CCCNC(=N)N)NC(=O)[C@@H](CCCCCC=C)NC(=O)[C@H](CCC(=O)O)NC(=O)[C@H](CC(=O)O)NC(=O)[C@H](CC(C)C)NC(=O)[C@@H](NC(=O)[C@@H]1CCCN1C(C)=O)C(C)C)C(=O)N[C@@H](CC(C)C)C(=O)N[C@@H](CCCCN)C(N)=O (Ac-PVLDE[dGly(6-heptenyl)]REKLNE[Ala(5-hexenyl)]LEALKQ[Ala(5-hexenyl)]LK-NH2)
IC50 [1]: 40 µM | Activity (Mus musculus [3]): inactive | Activity (Plasma [6]): Dose-dependent effect | EC50 [11]: 1 µM | Activity (Mus musculus [14]): inactive | Activity (Mus musculus [15]): inactive | concentration at 3 h [22]: 49 µM

C=CCCCCC[C@H](NC(=O)[C@H](CCC(=O)O)NC(=O)[C@H](CC(N)=O)NC(=O)[C@H](CC(C)C)NC(=O)[C@H](CCCCN)NC(=O)[C@H](CCC(=O)O)NC(=O)[C@H](CCCNC(=N)N)NC(=O)[C@@H](CCCCCC=C)NC(=O)[C@H](CCC(=O)O)NC(=O)[C@H](CC(=O)O)NC(=O)[C@H](CC(C)C)NC(=O)[C@H](CCCCCC=C)NC(=O)[C@@H]1CCCN1C(C)=O)C(=O)N[C@@H](CC(C)C)C(=O)N[C@@H](CCC(=O)O)C(=O)N[C@@H](C)C(=O)N[C@@H](CC(C)C)C(=O)N[C@@H](CCCCN)C(=O)N[C@@H](CCC(N)=O)C(=O)N[C@@H](CCCCN)C(=O)N[C@@H](CC(C)C)C(=O)N[C@@H](CCCCN)C(N)=O (Ac-P[Ala(5-hexenyl)]LDE[dGly(6-heptenyl)]REKLNE[Ala(5-hexenyl)]LEALKQKLK-NH2)
IC50 [1]: 21 µM | Activity (Mus musculus [3]): inactive | EC50 [11]: 0.9 µM | Activity (Mus musculus [14]): inactive | Activity (Mus musculus [15]): inactive | concentration at 3 h [22]: 55 µM

Ac-PVLDEFREKLNEELEALKQKLK-NH2
IC50 [1]: 477 µM | Activity (Plasma [6]): inactive | Activity (Mus musculus [23]): tde
